High-throughput results deposited in PubChem BioAssay by The Scripps Research Institute Molecular Screening Center.
Sampled rows, rich in hits. Any-hit rate of the full collection: about 1.6%.
MBD2 DNA inh = MBD2-methylated oligo binding inhibition; Q9UBB5; TR-FRET, MBD2 binding to methylated oligonucleotide; inhibition, % at 4.4 µM; actives 0.31% (n = 370,000); AID 686964; in the data active means inhibition above about 13%
Target sequence (Q9UBB5 whole entry, looked up): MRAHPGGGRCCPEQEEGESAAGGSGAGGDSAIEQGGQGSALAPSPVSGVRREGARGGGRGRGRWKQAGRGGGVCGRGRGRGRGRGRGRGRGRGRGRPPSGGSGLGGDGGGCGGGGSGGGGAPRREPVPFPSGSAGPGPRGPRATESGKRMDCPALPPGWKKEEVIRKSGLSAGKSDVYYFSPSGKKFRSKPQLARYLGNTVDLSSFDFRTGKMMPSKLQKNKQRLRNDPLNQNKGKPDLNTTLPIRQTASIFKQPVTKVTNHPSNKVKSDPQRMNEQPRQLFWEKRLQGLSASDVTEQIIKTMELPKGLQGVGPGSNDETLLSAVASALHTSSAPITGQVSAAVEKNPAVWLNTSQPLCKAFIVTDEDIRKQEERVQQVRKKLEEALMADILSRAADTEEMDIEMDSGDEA
TDP2 inh = TDP2 (human) inhibition, absorbance primary screen; recombinant TDP2, T5PNP hydrolysis, p-nitrophenol absorbance 415 nm; O95551; AID 720702; actives 0.34% (n = 370,000); inhibition, % at 12.8 µM;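 active means inhibition above the mean of all tested compounds plus 3 SD, set per campaign, cut at about 25% in these data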;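 further: 0% = DMSO with enzyme and 100% = buffer with substrate but no TDP2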
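Incubation: 2 h at 37 °C; Test system: recombinant human TDP2; Quantity: enzyme 120 nM; Read-out basis: percent inhibition; Medium: 50 mM Tris-HCl pH 7.5 with Mg2+, KCl, DTT, BSA; Repeats: single replicate; Compound: 12.8 µM single point, 1% DMSO; Signal: epi absorbance; Reagent: 5 mM T5PNP chromogenic substrate; Benchmarks: no-enzyme high, DMSO-plus-enzyme low.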
LEDGF integ inh = blocks HIV-1 LEDGF/p75-dependent DNA integration; actives 0.64% (n = 370,000); inhibition, % at 3.7 µM; AID 743269; TR-FRET IN-LEDGF/p75 DNA integration, Eu/Cy5;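 active means inhibition above the screen-wide mean plus 3 SD, cut at about 13% in these data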;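 further: signal is the Cy5 over europium emission ratio at 671 and 618 nm; 0% = plate median of compound wells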
UHRF1 binding = blocks human UHRF1 binding to methylated DNA | Q96T88 | UHRF1 binding to methylated oligo, TR-FRET | inhibition, % at 4.4 µM | actives 0.75% (n = 370,000) | AID 687016; in the data active means inhibition above about 21%;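 further: UHRF1 SRA domain binding a hemimethylated CpG hairpin DNA probe; 0% = median of test compound wells and 100% = reference inhibitor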
* hit, by the source's call.

SMILES	MBD2 DNA inh	TDP2 inh	LEDGF integ inh	UHRF1 binding
C=CCN1C(=O)NC(=O)/C(=C/C=C/c2ccccc2)C1=O	-2	4	-4	-2
CC(C)(C)NC(=O)C1CN=C(c2ccccc2)c2cc(Cl)ccc2N1C(=O)C1CCC1 (stereo unspecified)	3	8	-1	-1
O=C1CC=C2C3CC4N(CCC45c4cc(O)c(O)cc4N1C25)CC3=CCBr (stereo unspecified)	15*	6	62*	31*
COC(=O)C1=C(c2ccc(OC)c(OC)c2)C[C@@H]2CC[C@H]1N2C(=O)NCc1cccc2ccccc12	1	8	1	-1
C=Cc1cc(OC)c2c(c1)c(=O)oc1c2cc(OC)c2c(O)ccc(C3OC(C)C(O)C(C)(O)C3O)c21 (stereo unspecified)	31*	13	10	10
COc1cccc(C(=O)C2CN(C)CC2c2ccc(Cl)cc2)c1 (stereo unspecified)	2	4	1	70*
COC(=O)C1=C(c2ccccc2)C[C@@H]2CC[C@H]1N2C(=O)N1CCC(C)CC1	-2	-1	1	-1
CC1([N+](=O)[O-])COP(=O)(NC2CCCC2)OC1 (stereo unspecified)	-6	-13	1	1
CN1CCCC1C(O)(c1ccccc1)c1ccccc1 (stereo unspecified)	1	-9	1	2
Cc1ccc(CNCCc2ccccc2F)cc1	10	-7	2	25*
Cc1cc(/C=C2\C(=O)NC(=O)N(Cc3ccccc3Cl)C2=O)c(C)n1-c1ccc(C(=O)O)cc1	10	5	10	22*
COc1ccc(C(=O)C2CN(C)CC2c2ccc(Cl)cc2)cc1 (stereo unspecified)	5	-6	0	3
COc1cc2c(cc1OC)C(c1c(O)n(CCc3ccccc3)c(=S)[nH]c1=O)NCC2 (stereo unspecified)	4	10	0	-2
CCN(C(=O)COC(=O)c1cn(C)c2ccccc12)c1ccc(F)cc1	6	7	7	22*
CN(C(=O)Oc1cccc2cccnc12)c1ccccc1	-5	-12	2	-3
CC(C)CNC(=O)c1c(N)n(Cc2ccco2)c2nc3ccccc3nc12	-5	-2	6	0
Nc1c2c(nc3sc4c(c13)CCCC4)CCCC2	9	0	2	29*
CC(Cc1ccccc1)NCc1ccccc1O (stereo unspecified)	3	6	-4	35*
Cc1nc2c(=O)n(C)c(=O)nc-2n(C)n1	16*	86*	-25	7
CN(C(=O)Oc1ccc(Cl)c2cccnc12)c1ccccc1	7	0	2	21*
C#CC[N+]1(C)[C@@H]2CC[C@H]1CC(OC(=O)C(CO)c1ccccc1)C2 (stereo partly specified)	4	-2	1	-1
O=C1NC(=O)N(Cc2ccccc2)C(=O)/C1=C\C=C\c1ccco1	0	-20	2	28*
CN1C(=O)/C(=C/c2ccc(Cl)s2)C(=O)NC1=S	-7	20	1	-2
CN1CCCC2c3ccccc3CCC21 (stereo unspecified)	-3	-3	-1	22*
O=C(Cn1ccc2ccccc2c1=O)NCC(=O)N1CCC2(CC1)OCCO2	0	0	3	1
SMILES	MBD2 DNA inh	TDP2 inh	LEDGF integ inh	UHRF1 binding
CN1C(=O)C(c2ccc([N+](=O)[O-])cc2[N+](=O)[O-])C(=O)N(C)C1=O	-1	-6	-2	21*
Brc1ccc2c(c1)-n1nncc1CNC2	1	-13	5	35*
Cn1c(O)c(C(=O)c2ccccc2F)c(=O)n(C)c1=O	-9	1	-3	-7
C=CCn1c(O)c(/C(C)=N/N2CCCCC2)c(=O)[nH]c1=O	2	9	0	2
CCOC(=O)[C@]12Cc3cc(OC)ccc3[C@H]1N(CC(=O)OC)C(=O)c1cc(OC)ccc12	-6	-3	3	-2
CCOC(=O)[C@]12Cc3cc(OC)ccc3[C@H]1N(CC(=O)OC)C(=O)c1ccccc12	8	-6	9	24*
Cc1ccc(-n2c(C)cc(/C=C3/C(=O)NC(=O)N(Cc4ccco4)C3=O)c2C)cc1	3	0	28*	10
Cc1ccc(Cn2nc(C(=O)Nc3ccc(Br)cc3)cc2C)cc1	3	-31	4	4
